Results reported in PMC4564109 (Journal of biomolecular screening, 2014).
pIC50: −log10 of the molar value. Like-named read-outs stand apart in the source and are kept apart here.

How the values were obtained:
[1] = target: T1, recombinant human DNase I (Homo sapiens, UniProt P24855); assay: High-throughput DNase I screening assay; assay type: biochemical; details: for Type of inhibition according to Lineweaver–Burk plots: DNase I
T1 sequence (P24855 23-282): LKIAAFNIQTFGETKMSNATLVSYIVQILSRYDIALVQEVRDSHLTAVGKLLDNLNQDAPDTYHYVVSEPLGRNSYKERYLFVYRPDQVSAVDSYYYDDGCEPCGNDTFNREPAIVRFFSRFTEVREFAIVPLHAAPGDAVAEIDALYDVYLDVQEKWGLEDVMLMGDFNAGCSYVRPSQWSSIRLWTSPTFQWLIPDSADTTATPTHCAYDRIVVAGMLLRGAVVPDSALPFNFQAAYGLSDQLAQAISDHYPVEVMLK

DNase II = target: T2, DNase II (Sus scrofa, UniProt O62855); assay: HTS fluorescent probe assay with DNase II; assay type: biochemical; details: DNase II 3.32 nM, pH 5.0; compared with DNase I
T2 sequence (O62855 22-364): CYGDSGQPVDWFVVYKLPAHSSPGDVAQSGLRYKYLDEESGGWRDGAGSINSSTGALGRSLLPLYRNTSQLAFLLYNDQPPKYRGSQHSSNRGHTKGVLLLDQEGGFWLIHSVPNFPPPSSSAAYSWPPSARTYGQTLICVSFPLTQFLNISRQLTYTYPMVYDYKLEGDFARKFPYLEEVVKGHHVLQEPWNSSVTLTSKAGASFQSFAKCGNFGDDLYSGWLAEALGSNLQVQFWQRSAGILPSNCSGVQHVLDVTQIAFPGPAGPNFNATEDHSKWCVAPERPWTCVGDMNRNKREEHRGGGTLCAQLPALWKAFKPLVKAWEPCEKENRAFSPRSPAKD

recombinant murine EndoG = target: T3, recombinant murine EndoG (Mus musculus, UniProt O08600); assay: HTS fluorescent probe assay with EndoG; assay type: biochemical; details: EndoG 0.14 μM; compared with DNase I
T3 sequence (O08600 45-294): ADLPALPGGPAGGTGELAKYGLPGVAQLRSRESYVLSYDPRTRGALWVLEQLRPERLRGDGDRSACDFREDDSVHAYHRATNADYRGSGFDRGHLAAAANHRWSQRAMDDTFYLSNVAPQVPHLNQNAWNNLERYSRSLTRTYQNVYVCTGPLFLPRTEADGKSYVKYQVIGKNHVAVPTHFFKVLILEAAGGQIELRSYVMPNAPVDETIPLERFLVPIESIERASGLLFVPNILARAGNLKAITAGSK
How it was run: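 Fluorescence was read kinetically at 37 °C, and mean velocity (mRFU/min) was taken over 20 min after background subtraction. Activity was expressed as a percentage of the DMSO control.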

micrococcal nuclease = micrococcal nuclease (Staphylococcus aureus, UniProt P00644); assay: Plasmid incision assay; assay type: biochemical, bacterial; details: 10 μM
How it was run: (§1)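 Plasmid incision: 1 μg pECFP plasmid in 2 mM CaCl₂, 5 mM MgCl₂, 10 mM Tris-HCl pH 7.4, 0.5 mM DTT, test compound in DMSO (1% final), nuclease added, 1 h at 37 °C. The reaction was stopped with SDS/EDTA and run on a 1% agarose TAE gel at 7 V/cm for 35 min. Ethidium bromide-stained supercoiled band was quantified densitometrically.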

Benzonase = Benzonase (Serratia marcescens, UniProt P13717); assay: Plasmid incision assay; assay type: biochemical, bacterial; details: 10 μM
How it was run: as §1

RNase A = target: T4, RNase A (Bos taurus, UniProt P61823); assay: Ribonuclease A Detection kit; assay type: biochemical; details: 1 μM and 100 μM
T4 sequence (P61823 27-150): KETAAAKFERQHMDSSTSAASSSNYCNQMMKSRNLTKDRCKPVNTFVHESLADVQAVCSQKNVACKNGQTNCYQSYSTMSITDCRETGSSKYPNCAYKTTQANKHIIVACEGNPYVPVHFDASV

protease = assay: Protease Fluorescent Detection kit; assay type: biochemical; details: 1 μM and 100 μM
SOD = SOD Determination kit; assay type: biochemical; details: 1 μM and 100 μM
NRK-52E cells [2] = assay: Cell death assay; assay type: cell-based, rat; details: for Protection against cisplatin-induced cell death (LDH release): cisplatin 60 μM, 24 h; for Cytotoxicity of the inhibitor: highest concentration tested
How it was run: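 NRK-52E rat tubular epithelial cells were grown in DMEM with 5% FBS at 37 °C, 5% CO₂, and used within 1 d after confluence. Cells were seeded at 8000–10,000 per well, grown 24 h, then pre-incubated 2 h with serial dilutions of test compound. Cisplatin 60 μM was added, and LDH release was measured after 24 h with a CytoTox96 kit. Mean ± SD, n = 4.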

NRK-52E cells [3] = assay: TUNEL assay of cisplatin-induced DNA fragmentation; assay type: cell-based, rat; details: inhibitor 100 μM, 24 h cisplatin 60 μM
How it was run: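 Cells were exposed to cisplatin for 24 h in the presence of test compound at 100 μM, fixed in 5% formalin, TUNEL-stained with an in situ cell death detection kit, and counterstained with DAPI. Green-channel mean optical density for TUNEL-positive DNA damage was recorded over 10 independent fields per subset. Mean ± SD, n = 4.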

EndoG [4] = assay: EndoG protein expression by quantitative immunohistochemistry; assay type: cell-based, rat; details: NRK-52E cells, cisplatin 60 μM
How it was run: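 NRK-52E cells were fixed in 5% formalin and stained with rabbit anti-EndoG (1:200 in 0.5% BSA, 0.05% Tween-20, PBS), then AlexaFluor 647 anti-rabbit IgG (1:400), with DAPI counterstain. The control omitted the primary antibody. Red-channel mean optical density was recorded over 10 independent fields per subset. Mean ± SD, n = 4.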

Solubility in water = assay type: physicochemical
LDH = details: 1 μM and 100 μM
EndoG [5] = assay: EndoG mRNA expression by real-time RT-PCR; assay type: cell-based, rat; details: NRK-52E cells, cisplatin
[6] = read-out: IC50 against DNase I, DNase I 1.72 nM, 37 °C, HTS assay

Chain of Benzonase (P13717 22-266): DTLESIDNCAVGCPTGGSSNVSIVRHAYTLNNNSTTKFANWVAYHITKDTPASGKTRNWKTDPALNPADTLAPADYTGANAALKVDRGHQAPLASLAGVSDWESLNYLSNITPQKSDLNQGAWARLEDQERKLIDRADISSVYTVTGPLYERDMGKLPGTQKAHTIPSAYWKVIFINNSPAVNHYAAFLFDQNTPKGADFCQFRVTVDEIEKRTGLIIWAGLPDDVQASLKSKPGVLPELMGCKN

For “1,3-phenylene-bis-aminoguanidine hydrochloride [IG-17]”, the “Type of inhibition according to Lineweaver–Burk plots” value [1] was “competitive inhibitors”, the pIC50 [1, 6] was 5.05 and the “Suppression of DNase II activity” value (DNase II) was “suppress the activity”. For the same compound, the “Suppression of EndoG activity” value (recombinant murine EndoG) was “suppress the activity”, the “Inhibition of micrococcal nuclease (PIA)” value (micrococcal nuclease) was “absence of inhibition” and the “Inhibition of Benzonase (PIA)” value (Benzonase) was “absence of inhibition”. The “Inhibition of RNase A” value (RNase A) was “no inhibition activity was observed”, the Inhibition of protease (protease) was “no inhibition activity was observed” and the “Inhibition of SOD” value (SOD) was “no inhibition activity was observed”. For the same compound, the “Protection against cisplatin-induced cell death (LDH release)” value (NRK-52E cells [2]) was “some protection against cisplatin-induced cell death”, the “Cytotoxicity of the inhibitor” value (NRK-52E cells [2]) was “significant cytotoxicity” and the “Inhibition of cisplatin-induced DNA fragmentation (TUNEL)” value (NRK-52E cells [3]) was “marked inhibition”. The EndoG protein expression (EndoG [4]) was “lower than the control level”, the Solubility in water (Solubility in water) was “unlimited solubility in water” and the “Inhibition of LDH” value (LDH) was “no inhibition activity was observed”.

In the case of “1,4-phenylene-bis-aminoguanidine hydrochloride [JR-132]”, the “Type of inhibition according to Lineweaver–Burk plots” value [1] was “competitive inhibitors”, the pIC50 [1, 6] was 5.56 and the “Suppression of DNase II activity” value (DNase II) was “suppress the activity”. The “Suppression of EndoG activity” value (recombinant murine EndoG) was “suppress the activity”, the “Inhibition of micrococcal nuclease (PIA)” value (micrococcal nuclease) was “absence of inhibition” and the “Inhibition of Benzonase (PIA)” value (Benzonase) was “absence of inhibition”. The “Inhibition of RNase A” value (RNase A) was “no inhibition activity was observed”, the Inhibition of protease (protease) was “no inhibition activity was observed” and the “Inhibition of SOD” value (SOD) was “no inhibition activity was observed”. For the same compound, the “Protection against cisplatin-induced cell death (LDH release)” value (NRK-52E cells [2]) was “some protection against cisplatin-induced cell death”, the “Cytotoxicity of the inhibitor” value (NRK-52E cells [2]) was “significant cytotoxicity” and the “Inhibition of cisplatin-induced DNA fragmentation (TUNEL)” value (NRK-52E cells [3]) was “marked inhibition”. For the same compound, the EndoG protein expression (EndoG [4]) was “significantly decreased”, the “EndoG mRNA expression” value (EndoG [5]) was “significantly decreased” and the Solubility in water (Solubility in water) was “unlimited solubility in water”. The “Inhibition of LDH” value (LDH) was “no inhibition activity was observed”.

`O=C(O)CN(CCN(CC(=O)O)CC(=O)O)CC(=O)O` [EDTA, ethylenediaminetetraacetic acid, reference compound] showed a pIC50 [1] of 3.72.

Compound `[Cl-].[Cl-].[Zn+2]` [ZnCl2, reference compound] has a pIC50 [1, 6] of 4.74.
